# Screens from PubChem BioAssay.
# MT stabilize HCS – microtubule stabilizers in HeLa cells; hit rate 0.83% among 200,000; HeLa tubulin immunostaining HCS, 24 h; share of cells brighter than vehicle mean+2SD; % tubulin-high responders, % at 10 µM;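 active = plate Z-score above 3 for both tubulin-high and condensed-nucleus cell shares, with cell loss under 80%, at 10 µM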;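 also: anti alpha tubulin signal scored within the nucleus-defined area of each cell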
# Dynein cargo inh – blocks dynein driven cargo transport along microtubules; 3617.4 mouse cells, GR-EGFP nuclear translocation imaging; test concentration mostly 20 µM; stimulated with dexamethasone, 1 µM; active compounds read low; z-score, hits read low; hit rate 0.47% among 220,000;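 active = plate z-score of nuclear minus cytoplasmic receptor signal below a set negative limit, without overly bright fluorescence or cell loss, cut at about -3.5 in these data, passing the limit was not always enough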;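 also: z-score of nuclear minus cytoplasmic ring GR-EGFP intensity difference per well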
#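 medium = tetracycline-free induction medium containing charcoal-stripped FBS | also added = 1.0 µM final dexamethasone stimulus | schedule = 48 h induction, 1 h compound, 30 min dex at 37 °C | technique = fixed, Hoechst-stained cells imaged at 10x for EGFP | measure = GR-EGFP nuclear translocation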
# bCat nuc transl – beta-catenin nuclear translocation modulation. hit rate 0.3% among 190,000. nuclear translocation activity, % at 5 µM. HeLa beta-catenin nuclear translocation, immunofluorescence imaging;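 active = nuclear translocation activity above 50% at 5 µM, with a well cell count of 50 or more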;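 also: per-cell ratio of nuclear to cytoplasmic median beta-catenin stain intensity; plate controls were DMSO negative control for no effect and GSK-3 inhibitor IX positive control for full effect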
#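 test system = HeLa cells, endogenous beta-catenin | dosing = single 5 µM dose plus 0.02–20 µM confirmation series | times = compound treatment 24 h, 37°C, 5% CO2 | technique = beta-catenin immunofluorescence imaging with DAPI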
# Lmaj promast – inhibitors of Leishmania major promastigote growth; Leishmania major promastigotes, resazurin fluorescence viability; inhibition, % at 10 µM; hit rate 9% among 200,000; AID 1063; in the data active = inhibition above about 50%;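 also: promastigotes grown with compound for 44 hours at 28 °C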
# HSV augment – HSV replication enhancement; HSV replication augmentation in cells, fold increase; maximum fold increase; AID 1956; hit rate 0.005% among 220,000; in the data active = maximum fold increase above about 1.5; tested in PC3 cells
# Active calls of the source: *; i = inactive; / = no result given. This is a sample that favours compounds with a hit; in the whole collection about 8.9% have one here.
SMILES,MT stabilize HCS,Dynein cargo inh,bCat nuc transl,Lmaj promast,HSV augment
CC(C)CCNC(=O)c1csc2c1CCCCC2,2,0.36,-1,13,i
S=C(Nc1ccccc1)N1CCn2cccc2C1c1cccnc1 (stereo not given),6,-1.3,-2,86*,/
COc1ccccc1OCC(=O)NC1CCCCCC1,6,-0.88,0,-3,i
N=c1n(CCN2CCCCC2)c2ccccc2n1CC(O)c1cccc(Br)c1 (stereo not given),2,-0.22,-5,100*,i
CCOC(=O)c1c(C)n(-c2ccc(C)cc2)c2ccc(OCC(O)CNCC3CCCO3)cc12 (stereo not given),3,-2.5,/,100*,i
Cn1c(=O)c2c(ncn2Cc2ccc(Cl)cc2)n(C)c1=O,3,0.44,1,-1,i
COc1ccccc1C(=O)NC(=S)/C=C1/N(C)c2ccccc2C1(C)C,2,-0.21,/,78*,i
Cc1cc(NC(c2ccc(Cl)cc2)c2ccc3cccnc3c2O)no1 (stereo not given),5,0.84,/,100*,i
Cc1ccc(C(=O)O/N=C(\N)c2cccc([N+](=O)[O-])c2)cc1,2,-0.21,-2,11,i
Nc1c(N=Nc2ccccc2F)c(=O)[nH]n1-c1ccccc1,2,0.072,/,-4,i
CN(Cc1ccccc1)CC(O)COc1ccc(CNCCOc2cccnc2)cc1 (stereo not given),2,0.22,0,84*,i
C=CCn1c(SCc2ccc(C#N)cc2)nnc1-c1cccc(OC)c1,5,-0.66,-3,84*,i
CCN1/C(=C2/OC(=S)N(C)C2=O)Sc2ccccc21,9,-0.45,-1,3,i
CCOC(=O)c1cc(C(C)(C)C)n(CCCN2CCOCC2)c1C,/,0.15,-2,/,i
COc1cc(C(=O)Nc2ccc3c(c2)CCN3C(C)=O)cc(OC)c1OC,22*,-0.25,0,-3,i
NC(=O)c1ccccc1N/C=C/C(=O)c1ccccc1,3,-0.48,0,-2,i
COc1ccccc1N1CCN(C(=O)c2ccc(S(=O)(=O)N3CCCC3)cc2)CC1,2,-0.79,0,63*,i
O=C(CC12CC3CC(CC(C3)C1)C2)NC(=S)NCc1ccco1,2,-1.1,11,93*,i
O=C(Nc1ccncc1)c1ccc2c(c1)S(=O)(=O)c1ccccc1C2=O,22,0.82,2,100*,i
Cc1c(C(=O)NC(=S)Nc2ccccc2N2CCCC2)cccc1[N+](=O)[O-],3,-0.47,-1,87*,i
CCCc1nc2oc3cc(OC)ccc3c(=O)c2c(=O)n1CCc1ccccc1,/,1.2,1,/,i
CN(Cc1ccccc1)C(=O)c1cccc(NC(=O)c2ccco2)c1,4,0.53,/,100*,i
CCC(=O)N1CCc2cc(Br)cc(S(=O)(=O)NCCN3CCCCC3C)c21 (stereo not given),2,-1.4,0,92*,i
N#C/C(=C/c1ccc(N2CCCCCC2)o1)c1cccc(F)c1,2,-2.7,0,20,i
c1ccc(CN2CCC(Nc3nc(-c4ccccc4)nc4ccccc34)CC2)cc1,4,0.19,-1,100*,i
SMILES,MT stabilize HCS,Dynein cargo inh,bCat nuc transl,Lmaj promast,HSV augment
COc1ccc(NC(=O)c2nc[nH]c2C(=O)Nc2ccccc2C)cc1,54*,0.077,80*,3,i
CCCC[C@H]1C2=C3[C@@H](CC(C(=O)OC)=C[C@@H](C(=O)OC)[C@H]3C(C)(C)C2=O)n2c(=O)n(-c3ccccc3)c(=O)n21,/,/,/,/,i
CC(C)c1ccc(C(=O)N2CCCN(C(=O)c3ccc(C(C)C)cc3)CC2)cc1,5,-0.14,-1,5,i
Oc1ccc2ccccc2c1N=Nc1ccccn1,4,-0.69,7,100*,i
O=C(Nc1cc(N2CCOCC2)ncn1)Nc1cccc2ccccc12,4,-0.79,-1,-6,i
CC(C)(C)c1cnnn1-c1ccc(C=O)cc1,4,-0.99,4,3,i
Cc1ccccc1NC(NC(=O)c1cccs1)C(Cl)(Cl)Cl (stereo not given),1,0.74,0,72*,i
C=CCc1cccc(/C=N/NC(=O)C(C)Nc2ccc(C)cc2)c1O (stereo not given),3,-0.32,-3,29,i
CC1CCCCN1CC(=O)Nc1ccc(N2CCCCCC2)cc1 (stereo not given),2,0.97,0,25,i
COC(=O)CCc1c(C)c(C(=O)c2cc(F)c(F)c(F)c2F)c2ccccn12,5,2.3,0,5,i
COc1ccc(N2CCN(C(CNS(=O)(=O)c3cccs3)c3cccnc3)CC2)cc1 (stereo not given),2,-1.1,/,98*,i
Cc1cc(C)c(C#N)c(N2CCCC2)n1,2,-0.98,0,-8,i
O=C(CN1CCCCCC1)Nc1ccc(Br)cc1,2,-0.92,/,1,i
CSc1ccc(CN2CCN(Cc3ccccc3)C(CCO)C2)cc1 (stereo not given),3,-0.59,-2,74*,i
Cc1cccc(/C=N/NC(=O)c2cc3c(s2)-c2ccccc2CC3)c1,34*,0.47,0,-8,i
CCc1ccc2c(c1)C1(NN=C(c3ccc(C)cc3)S1)C(=O)N2 (stereo not given),6,-0.47,2,99*,i
COc1ccccc1C(=O)Nc1nc2cc3c(cc2s1)OCCO3,4,-0.49,-4,75*,i
CC1(C)Cc2c(sc(NC(=O)c3ccc4ncsc4c3)c2C(N)=O)C(C)(C)N1,2,-0.69,0,78*,i
CC(C)C1=C2CCCCC2NC(=O)N1 (stereo not given),3,0.5,-2,-5,i
CC1CCc2nc(NC(=O)CN3CCN(Cc4ccc5c(c4)OCO5)CC3)sc2C1 (stereo not given),4,1.6,4,99*,i
COc1ccc(CCn2c(-c3ccc(C(C)(C)C)cc3)n[nH]c2=S)cc1OC,3,0.41,-7,10,i
O=C(NC(=S)Nc1ccc(N2CCN(C(=O)c3ccccc3)CC2)cc1)c1cccs1,5,0.81,-2,92*,i
CC1(C)CC(=O)C(C=NCCN2CCN(CC(=O)Nc3ccc(Cl)cc3)CC2)=C(O)C1,9,-0.56,-3,1,i
COc1ccc(/C=C/C(=O)c2ccccc2)c(OC)c1,5,-0.057,-2,74*,i
CCOC(=O)c1sc2ncn(/N=C/c3ccc(O)cc3)c(=O)c2c1C,2,-0.044,-2,94*,i
Cc1ccc(CN2CC(C(=O)Nc3ccc4c(C)cc(=O)oc4c3)CC2=O)cc1 (stereo not given),4,0.52,0,4,i
